Holding throughout (type): functional
Assay [1] deals with Candida albicans. As to the kind of experiment: Antifungal activity against Candida albicans ATCC Y0109 after 24 hrs by micro-broth dilution method. Particulars: ATCC Y0109, 24 h. Put shortly: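 ATCC quality-control strain, tested in every assay. NCCLS M27-A2 broth microdilution. Compounds were dissolved in DMSO, serially diluted in growth medium, inoculated and incubated at 35 °C, with growth read at 24 h. MIC80 is the first well with about 80% growth reduction relative to the drug-free control. Each test was run three times and the mean of replicates taken.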
Background: Dilution methods test growth across graded concentrations, often in twofold steps.

Another assay relates to Candida parapsilosis. Description: Antifungal activity against Candida parapsilosis clinical isolate by micro-broth dilution method. Particulars: Lodderomyces parapsilosis. Put shortly: (§1)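 Clinical isolate. MIC by broth microdilution following the NCCLS M27-A2 reference method for yeasts. Compounds were dissolved in DMSO, serially diluted in growth medium, inoculated and incubated at 35 °C. MIC80 is the first well with about 80% less growth than the drug-free well. Each test was run three times and the mean of replicates reported.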

For another assay, the system named is Candida tropicalis. Description: Antifungal activity against Candida tropicalis clinical isolate by micro-broth dilution method. In a few lines: as §1
The test system of a further assay is Cryptococcus neoformans. Description: Antifungal activity against Cryptococcus neoformans ATCC BLS108 after 72 hrs by micro-broth dilution method. Particulars: ATCC BLS108, 72 h. Put shortly:
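Quality-control ATCC strain included in each assay. Microbroth dilution per NCCLS M27-A2. DMSO-dissolved compounds were serially diluted in growth medium, inoculated and held at 35 °C, with MIC read at 72 h. MIC80 is the first well showing about 80% growth reduction versus the drug-free well. Tests were done in triplicate and the mean reported.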

In a further assay the test system is Trichophyton rubrum. As to the kind of experiment: Antifungal activity against Trichophyton rubrum clinical isolate by micro-broth dilution method. In a few lines: as §1
The nature of assay [2]: Antifungal activity against Fonsecaea compacta clinical isolate by micro-broth dilution method. Put shortly:
as §1

The subject of the next assay is Nannizzia gypsea. As to the kind of experiment: Antifungal activity against Microsporum gypseum clinical isolate by micro-broth dilution method. In a few lines:
as §1

The test system of a further assay is Aspergillus fumigatus. Description: Antifungal activity against Aspergillus fumigatus clinical isolate by micro-broth dilution method. In a few lines:
as §1

Assay [3] relates to Candida albicans. As to the kind of experiment: Ratio of voriconazole MIC80 to compound MIC80 for Candida albicans ATCC Y0109.

Drawing on ChEMBL document CHEMBL1795297, “Design, synthesis and molecular docking studies of novel triazole as antifungal agent” (2011), this text covers MIC80 and Ratio for eleven molecules.

Molecules are shown by their SMILES. ≈ marks a conversion by molar mass, not a printed value.

For `O=C(Nc1ccc(N2CCN(CC(O)(Cn3cncn3)c3ccc(F)cc3F)CC2)c(C(F)(F)F)c1)c1ccc(Cl)cc1` (centres undefined), the MIC80 (as a rule, an inhibitory concentration at the 80% level, which refers to growth in some studies and to a panel of isolates in others) was 4 µg/mL (≈ 6.44 µM) against Candida albicans [1]; 0.25 µg/mL (≈ 0.403 µM) in the assay on Candida parapsilosis; 1 µg/mL (≈ 1.61 µM) against Candida tropicalis; greater than 64 µg/mL against Cryptococcus neoformans; 4 µg/mL (≈ 6.44 µM) in the assay with Trichophyton rubrum; 4 µg/mL (≈ 6.44 µM) in assay [2]. Moreover, the MIC80 against Nannizzia gypsea worked out at 0.25 µg/mL (≈ 0.403 µM); against Aspergillus fumigatus it was 4 µg/mL (≈ 6.44 µM).
`CCCCCCCC(=O)Nc1ccc(N2CCN(CC(O)(Cn3cncn3)c3ccc(F)cc3F)CC2)c(C(F)(F)F)c1` (centres undefined): the MIC80 was 0.25 µg/mL (≈ 0.411 µM) with Candida albicans [1]; 4 µg/mL (≈ 6.57 µM) in the assay on Candida parapsilosis; 16 µg/mL (≈ 26.3 µM) with Candida tropicalis; 16 µg/mL (≈ 26.3 µM) against Cryptococcus neoformans; 4 µg/mL (≈ 6.57 µM) with Trichophyton rubrum; 4 µg/mL (≈ 6.57 µM) in [2]. Moreover, the MIC80 against Nannizzia gypsea was 0.25 µg/mL (≈ 0.411 µM); against Aspergillus fumigatus, greater than 64 µg/mL.
Take `CCCCC(=O)Nc1ccc(N2CCN(CC(O)(Cn3cncn3)c3ccc(F)cc3F)CC2)c(C(F)(F)F)c1` (centres undefined): the MIC80 was found to be 1 µg/mL (≈ 1.76 µM) with Candida albicans [1]; 0.25 µg/mL (≈ 0.441 µM) in the assay on Candida parapsilosis; 1 µg/mL (≈ 1.76 µM) with Candida tropicalis; 4 µg/mL (≈ 7.06 µM) in the assay with Cryptococcus neoformans; 4 µg/mL (≈ 7.06 µM) against Trichophyton rubrum; 4 µg/mL (≈ 7.06 µM) in assay [2]. Moreover, the MIC80 in the assay with Nannizzia gypsea is 4 µg/mL (≈ 7.06 µM); with Aspergillus fumigatus, greater than 64 µg/mL.
In the case of `CC(=O)Nc1ccc(N2CCN(CC(O)(Cn3cncn3)c3ccc(F)cc3F)CC2)c(C(F)(F)F)c1` (centres undefined), the MIC80 against Candida albicans [1] worked out at 0.0625 µg/mL (≈ 0.119 µM); against Candida parapsilosis, 0.25 µg/mL (≈ 0.477 µM); with Candida tropicalis, 0.25 µg/mL (≈ 0.477 µM); against Cryptococcus neoformans, 0.25 µg/mL (≈ 0.477 µM); against Trichophyton rubrum, 1 µg/mL (≈ 1.91 µM); in assay [2] it was 1 µg/mL (≈ 1.91 µM). Also, the MIC80 was 1 µg/mL (≈ 1.91 µM) in the assay on Nannizzia gypsea and greater than 64 µg/mL against Aspergillus fumigatus.
Take `CCCCCCC(=O)Nc1ccc(N2CCN(CC(O)(Cn3cncn3)c3ccc(F)cc3F)CC2)c(C(F)(F)F)c1` (centres undefined): the MIC80 came to 1 µg/mL (≈ 1.68 µM) against Candida albicans [1]; 4 µg/mL (≈ 6.73 µM) in the assay with Candida parapsilosis; 4 µg/mL (≈ 6.73 µM) in the assay with Candida tropicalis; 1 µg/mL (≈ 1.68 µM) against Cryptococcus neoformans; 4 µg/mL (≈ 6.73 µM) in the assay on Trichophyton rubrum; 16 µg/mL (≈ 26.9 µM) in [2]. The MIC80 in the assay with Nannizzia gypsea was 4 µg/mL (≈ 6.73 µM); with Aspergillus fumigatus, greater than 64 µg/mL.
As to `CCCCCC(=O)Nc1ccc(N2CCN(CC(O)(Cn3cncn3)c3ccc(F)cc3F)CC2)c(C(F)(F)F)c1` (centres undefined), the MIC80 worked out at 1 µg/mL (≈ 1.72 µM) in the assay with Candida albicans [1]; 1 µg/mL (≈ 1.72 µM) in the assay on Candida parapsilosis; 4 µg/mL (≈ 6.89 µM) with Candida tropicalis; 1 µg/mL (≈ 1.72 µM) in the assay with Cryptococcus neoformans; 4 µg/mL (≈ 6.89 µM) against Trichophyton rubrum; 16 µg/mL (≈ 27.6 µM) in assay [2]. In addition, the MIC80 with Nannizzia gypsea worked out at 4 µg/mL (≈ 6.89 µM); in the assay with Aspergillus fumigatus, 64 µg/mL (≈ 110 µM).
Regarding `C[C@@H](c1ncncc1F)[C@](O)(Cn1cncn1)c1ccc(F)cc1F` [VORICONAZOLE], the MIC80 turned out to be 0.0156 µg/mL (≈ 0.0447 µM) in the assay on Candida albicans [1]; 1 µg/mL (≈ 2.86 µM) against Candida parapsilosis; 0.25 µg/mL (≈ 0.716 µM) against Candida tropicalis; 0.0156 µg/mL (≈ 0.0447 µM) against Cryptococcus neoformans; 0.0039 µg/mL (≈ 0.0112 µM) in the assay with Trichophyton rubrum; 0.0156 µg/mL (≈ 0.0447 µM) in assay [2]. The MIC80 came to 0.0039 µg/mL (≈ 0.0112 µM) in the assay on Nannizzia gypsea and 1 µg/mL (≈ 2.86 µM) against Aspergillus fumigatus.
In the case of `CCC(C)n1ncn(-c2ccc(N3CCN(c4ccc(OCC5COC(Cn6cncn6)(c6ccc(Cl)cc6Cl)O5)cc4)CC3)cc2)c1=O` (centres undefined) [ITRACONAZOLE], the MIC80 turned out to be 1 µg/mL (≈ 1.42 µM) against Candida albicans [1]; 0.25 µg/mL (≈ 0.354 µM) in the assay with Candida parapsilosis; 0.25 µg/mL (≈ 0.354 µM) in the assay on Candida tropicalis; 1 µg/mL (≈ 1.42 µM) against Cryptococcus neoformans; 0.0156 µg/mL (≈ 0.0221 µM) against Trichophyton rubrum; 0.25 µg/mL (≈ 0.354 µM) in assay [2]. Moreover, the MIC80 was determined as 0.0156 µg/mL (≈ 0.0221 µM) with Nannizzia gypsea and 1 µg/mL (≈ 1.42 µM) with Aspergillus fumigatus.
As for `O=C(Nc1ccc(N2CCN(CC(O)(Cn3cncn3)c3ccc(F)cc3F)CC2)c(C(F)(F)F)c1)c1ccc(OC(F)(F)F)cc1` (centres undefined), the MIC80 in the assay on Candida albicans [1] was 16 µg/mL (≈ 23.9 µM); against Candida parapsilosis, 4 µg/mL (≈ 5.97 µM); with Candida tropicalis, 4 µg/mL (≈ 5.97 µM); against Cryptococcus neoformans it was 16 µg/mL (≈ 23.9 µM); with Trichophyton rubrum it was 16 µg/mL (≈ 23.9 µM); in assay [2] it was 16 µg/mL (≈ 23.9 µM). The MIC80 against Nannizzia gypsea came out at 4 µg/mL (≈ 5.97 µM); in the assay with Aspergillus fumigatus, 64 µg/mL (≈ 95.4 µM).
`O=C(/C=C/c1ccccc1)Nc1ccc(N2CCN(CC(O)(Cn3cncn3)c3ccc(F)cc3F)CC2)c(C(F)(F)F)c1` (centres undefined): the MIC80 came to 0.00097 µg/mL (≈ 0.00158 µM) against Candida albicans [1], 0.25 µg/mL (≈ 0.408 µM) against Cryptococcus neoformans and 4 µg/mL (≈ 6.53 µM) against Aspergillus fumigatus. The Ratio in the assay on Candida albicans [3] turned out to be 16.
With `CC(C)C(=O)Nc1ccc(N2CCN(CC(O)(Cn3cncn3)c3ccc(F)cc3F)CC2)c(C(F)(F)F)c1` (centres undefined), the MIC80 against Candida albicans [1] was 0.25 µg/mL (≈ 0.452 µM); in the assay on Candida parapsilosis, 0.25 µg/mL (≈ 0.452 µM); in the assay with Candida tropicalis it was 1 µg/mL (≈ 1.81 µM); against Cryptococcus neoformans it was 1 µg/mL (≈ 1.81 µM); against Trichophyton rubrum, 1 µg/mL (≈ 1.81 µM); in [2], 4 µg/mL (≈ 7.24 µM). The MIC80 in the assay on Nannizzia gypsea is 1 µg/mL (≈ 1.81 µM); against Aspergillus fumigatus, 64 µg/mL (≈ 116 µM).
